Active and inactive are the calls of the source. No cut-off for these calls is given here.
Assays:
HCT-8 = test: Cytotoxicity against human HCT8 cells after 96 hrs by MTT assay; format: functional, cell-based; conditions: HCT-8, 96 h
Summary of the method: (§1)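 Cells grown in RPMI1640 with 10% FBS, 100 units/mL penicillin and 100 µg/mL streptomycin, at 37 °C in humidified 5% CO2. Seeded at 1200 cells/well; compounds added after 24 h at five concentrations (final DMSO 0.1%), triplicate wells.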

[1] = biological target: T1, Tyrosine-protein phosphatase non-receptor type 1 (Homo sapiens) (UniProt P18031); test: Inhibition of PTP1B at 50 uM
T1 sequence (whole entry): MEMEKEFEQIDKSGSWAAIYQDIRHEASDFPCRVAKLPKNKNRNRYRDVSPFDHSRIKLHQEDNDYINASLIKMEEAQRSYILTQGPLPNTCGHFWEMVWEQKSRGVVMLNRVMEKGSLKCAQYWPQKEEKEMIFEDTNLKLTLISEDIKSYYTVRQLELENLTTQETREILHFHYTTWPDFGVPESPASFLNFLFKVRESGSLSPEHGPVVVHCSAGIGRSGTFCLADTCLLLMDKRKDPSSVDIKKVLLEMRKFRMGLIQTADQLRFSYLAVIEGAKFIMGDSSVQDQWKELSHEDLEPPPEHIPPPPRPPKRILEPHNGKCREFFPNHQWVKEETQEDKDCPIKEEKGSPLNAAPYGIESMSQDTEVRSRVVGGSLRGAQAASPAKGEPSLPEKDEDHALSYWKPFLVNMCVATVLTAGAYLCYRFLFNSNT

A549 = test: Cytotoxicity against human A549 cells after 96 hrs by MTT assay; format: functional, cell-based; conditions: A549, 96 h; summary of the method: as §1
A2780 = test: Cytotoxicity against human A2780 cells after 96 hrs by MTT assay; format: functional, cell-based; conditions: A2780, 96 h; summary of the method: as §1
BGC-823 = test: Cytotoxicity against human BGC-823 cells after 96 hrs by MTT assay; format: functional, cell-based; conditions: BGC-823, 96 h; summary of the method: as §1
Bel-7402 = test: Cytotoxicity against human Bel-7402 cells after 96 hrs by MTT assay; format: functional, cell-based; conditions: Bel-7402, 96 h; summary of the method: as §1
[2] = biological target: Prothrombin (Homo sapiens) (UniProt P00734); test: Inhibition of thrombin at 50 uM

`COc1cc(O[C@@H]2O[C@H](CO)[C@@H](O)[C@H](O)[C@H]2O)cc(OC)c1O` [KOABURASIDE] was tested, and the IC50 (HCT-8) was greater than 10 µg/mL, the Activity [1] was “inactive” and the IC50 (A549) was greater than 10 µg/mL. For the same compound, the IC50 (A2780) was greater than 10 µg/mL, the IC50 (BGC-823) was greater than 10 µg/mL and the IC50 (Bel-7402) was greater than 10 µg/mL. For the same compound, the Activity [2] was “inactive”.
For `CCCCCc1cc(O)cc(OC)c1`, the IC50 (HCT-8) was greater than 10 µg/mL, the Activity [1] was “inactive” and the IC50 (A549) was greater than 10 µg/mL. The IC50 (A2780) was greater than 10 µg/mL, the IC50 (BGC-823) was greater than 10 µg/mL and the IC50 (Bel-7402) was greater than 10 µg/mL. For the same compound, the Activity [2] was “inactive”.
`COc1cc(O)cc(OC)c1O[C@@H]1O[C@H](CO)[C@@H](O)[C@H](O)[C@H]1O` [LEONURISIDE] was tested, and the IC50 (HCT-8) was greater than 10 µg/mL, the Activity [1] was “inactive” and the IC50 (A549) was greater than 10 µg/mL. It also gave an IC50 (A2780) greater than 10 µg/mL, an IC50 (BGC-823) greater than 10 µg/mL and an IC50 (Bel-7402) greater than 10 µg/mL. For the same compound, the Activity [2] was “inactive”.
With `COc1cc([C@H]2c3c(cc(OC)c(O)c3OC)C[C@@H](CO)[C@@H]2CO[C@@H]2O[C@H](CO)[C@@H](O)[C@H](O)[C@H]2O)cc(OC)c1O` the IC50 (HCT-8) was greater than 10 µg/mL, the Activity [1] was “inactive” and the IC50 (A549) was greater than 10 µg/mL. For the same compound, the IC50 (A2780) was greater than 10 µg/mL, the IC50 (BGC-823) was greater than 10 µg/mL and the IC50 (Bel-7402) was greater than 10 µg/mL. The Activity [2] was “inactive”.
`CC[C@H](CC[C@@H](C)[C@H]1CC[C@H]2[C@@H]3CC=C4C[C@@H](O[C@@H]5O[C@H](CO)[C@@H](O)[C@H](O)[C@H]5O)CC[C@]4(C)[C@H]3CC[C@]12C)C(C)C` [SITOGLUSIDE] was tested, and the IC50 (HCT-8) was greater than 10 µg/mL, the Activity [1] was “inactive” and the IC50 (A549) was greater than 10 µg/mL. For the same compound, the IC50 (A2780) was greater than 10 µg/mL, the IC50 (BGC-823) was greater than 10 µg/mL and the IC50 (Bel-7402) was greater than 10 µg/mL. The Activity [2] was “inactive”.
`CCCCCCCCCCCCCC1=C(O)/C(=C2\C(=O)Oc3c2cc(O)c(O)c3CCCCCCCCCCCCC)OC1=O` was tested, and the IC50 (HCT-8) was greater than 10 µg/mL, the Activity [1] was “inactive” and the IC50 (A549) was greater than 10 µg/mL. It also gave an IC50 (A2780) greater than 10 µg/mL, an IC50 (BGC-823) greater than 10 µg/mL and an IC50 (Bel-7402) greater than 10 µg/mL. The Activity [2] was “inactive”.
In the case of `CC[C@@]1(O)C(=O)OCc2c1cc1n(c2=O)Cc2cc3c(CN(C)C)c(O)ccc3nc2-1` [TOPOTECAN], the IC50 (HCT-8) is reported as 1200 nM, the IC50 (A549) is reported as 3500 nM and the IC50 (A2780) is reported as 1200 nM. For the same compound, the IC50 (BGC-823) was 3800 nM and the IC50 (Bel-7402) was 1400 nM.
With `CCCCCCCCCCCCCCCc1cc(O)cc(O)c1` [CARDOL] the IC50 (HCT-8) was 1480 nM, the Activity [1] was “inactive” and the IC50 (A549) was 1430 nM. The IC50 (A2780) was 1310 nM, the IC50 (BGC-823) was 1740 nM and the IC50 (Bel-7402) was 1930 nM. For the same compound, the Activity [2] was “inactive”.
With `CCCCCCCC/C=C\CCCCCCCc1cc(O)cc(O)c1` the IC50 (HCT-8) was 780 nM, the Activity [1] was “inactive” and the IC50 (A549) was 460 nM. For the same compound, the IC50 (A2780) was 1060 nM, the IC50 (BGC-823) was 1430 nM and the IC50 (Bel-7402) was 1070 nM. For the same compound, the Activity [2] was “inactive”.
With `CCCCCCCCCCCCCC1=C(O)C(=O)C=C(NCCCC(=O)O)C1=O` the IC50 (HCT-8) was greater than 10 µg/mL, the Activity [1] was “inactive” and the IC50 (A549) was greater than 10 µg/mL. It also gave an IC50 (A2780) greater than 10 µg/mL, an IC50 (BGC-823) greater than 10 µg/mL and an IC50 (Bel-7402) greater than 10 µg/mL. The Activity [2] was “inactive”.
With `CCCCC/C=C\C/C=C\CCCCCCCc1cc(O)cc(O)c1` the IC50 (HCT-8) was 1540 nM, the Activity [1] was “inactive” and the IC50 (A549) was 1420 nM. For the same compound, the IC50 (A2780) was 1570 nM, the IC50 (BGC-823) was 1790 nM and the IC50 (Bel-7402) was 1910 nM. For the same compound, the Activity [2] was “inactive”.
`Oc1cc(O)c2c(c1)O[C@H](c1ccc(O)c(O)c1)[C@@H](O)C2` [CIANIDANOL] was tested, and the IC50 (HCT-8) was greater than 10 µg/mL, the Activity [1] was “inactive” and the IC50 (A549) was greater than 10 µg/mL. The IC50 (A2780) was greater than 10 µg/mL, the IC50 (BGC-823) was greater than 10 µg/mL and the IC50 (Bel-7402) was greater than 10 µg/mL. For the same compound, the Activity [2] was “inactive”.
With `CCCCCCCCCCCCCC1=C(O)C(=O)C=C(O)C1=O` [Rapanone] the IC50 (HCT-8) was 1520 nM, the Activity [1] was “inactive” and the IC50 (A549) was 1580 nM. For the same compound, the IC50 (A2780) was 1820 nM, the IC50 (BGC-823) was 1890 nM and the IC50 (Bel-7402) was 1460 nM. For the same compound, the Activity [2] was “inactive”.
`CC[C@H](CC[C@@H](C)[C@H]1CC[C@H]2[C@@H]3CC=C4C[C@@H](O)CC[C@]4(C)[C@H]3CC[C@]12C)C(C)C` [BETA-SITOSTEROL] was tested, and the IC50 (HCT-8) was greater than 10 µg/mL, the Activity [1] was “inactive” and the IC50 (A549) was greater than 10 µg/mL. It also gave an IC50 (A2780) greater than 10 µg/mL, an IC50 (BGC-823) greater than 10 µg/mL and an IC50 (Bel-7402) greater than 10 µg/mL. For the same compound, the Activity [2] was “inactive”.

From ChEMBL document CHEMBL1158112, “A nitrogen-containing 3-alkyl-1,4-benzoquinone and a gomphilactone derivative from Embelia ribes” (J Nat Prod, 2006)
